Experiments:
Format in all cases: functional
[1] = system: Klebsiella pneumoniae; assay: Antibacterial activity against Klebsiella pneumoniae ATCC 13883 after 24 hrs by CLSI method; conditions: ATCC 13883, 24 h
Method in brief: (§1)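 Broth microdilution in 96-well plates, using a medium of 1.75% w/v acid digest of casein and 0.15% w/v starch. Compounds came from a 10 mg/mL DMSO stock. Serial 2-fold dilutions started at 64 μg/mL, with DMSO diluted along with the compounds (0.64% final at the top concentration). Plates were incubated 24 h at 37 °C and read by visual inspection. Moxifloxacin and rifampicin were the positive controls.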

[2] = system: Escherichia coli; assay: Antibacterial activity against Escherichia coli ATCC 25922 after 24 hrs by CLSI method; conditions: ATCC 25922, 24 h; method in brief: as §1
[3] = system: Acinetobacter baumannii; assay: Antibacterial activity against Acinetobacter baumannii BAA1605 after 24 hrs by CLSI method; conditions: BAA1605, 24 h; method in brief: as §1
[4] = system: Acinetobacter baumannii; assay: Antibacterial activity against Acinetobacter baumannii BAA747 after 24 hrs by CLSI method; conditions: BAA747, 24 h; method in brief: as §1
[5] = system: Pseudomonas aeruginosa; assay: Antibacterial activity against Pseudomonas aeruginosa ATCC 27853 after 24 hrs by CLSI method; conditions: ATCC 27853, 24 h; method in brief: as §1
[6] = system: L5178Y; assay: Cytotoxicity against mouse L5178Y cells by MTT assay
Method in brief: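 MTT viability assay on L5178Y mouse lymphoma cells, compared with untreated controls. Negative controls were media containing 0.1% ethylene glycol monomethyl ether/DMSO. Three independent experiments, each in triplicate.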

[7] = system: Staphylococcus aureus; assay: Antibacterial activity against Staphylococcus aureus ATCC 29213 after 24 hrs by CLSI method; conditions: ATCC 29213, 24 h; method in brief: as §1
[8] = system: Staphylococcus aureus; assay: Antibacterial activity against Staphylococcus aureus ATCC 700699 after 24 hrs by CLSI method; conditions: ATCC 700699, 24 h; method in brief: as §1

Compound | MIC [1] [µM] | MIC [2] [µM] | MIC [3] [µM] | MIC [4] [µM] | MIC [5] [µM] | MIC [6] [µM] | MIC [7] [µM] | MIC [8] [µM]
CCC(C)[C@@H](C(=O)O)n1c(C)cc2c3c(c(C)c(O)c2c1=O)OC[C@H](C(C)(C)O)C3 (stereo partly specified) | > 100 | > 100 | > 100 | > 100 | > 100 | > 20 | > 100 | > 100
Cc1c2c(c3cc(C)n([C@@H](CC(C)C)C(=O)O)c(=O)c3c1O)C[C@@H](C(C)(C)O)CO2 | > 100 | > 100 | > 100 | > 100 | > 100 | > 20 | > 100 | > 100

Source: ChEMBL document CHEMBL4265995, “Chaetolines A and B, Pyrano[3,2- f]isoquinoline Alkaloids from Cultivation of Chaetomium sp. in the Presence of Autoclaved Pseudomonas aeruginosa” (2018)
